Experimental data as given in ChEMBL document CHEMBL3351748, “Synthesis and anticonvulsant activity of novel purine derivatives” (Eur J Med Chem, 2014).
Active and inactive are the calls of the source. The rule behind the calls is not given here.

What was measured:
Mus musculus [1] = experiment: Anticonvulsant activity in Kunming mouse assessed as protection against MES-induced seizures at 100 mg/kg, ip after 0.5 hrs by MES test; assay type: functional, organism-based; set-up: dose 100 mg/kg
Summary of the method: (§1)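 KunMing mice (18-22 g), compounds in DMSO given i.p. at 30 and 100 mg/kg, 3 animals per dose. Examined 0.5 h after dosing; current applied 0.2 s through corneal electrodes. Protection scored as abolition of hind-leg tonic maximal extension; reported as animals protected/animals tested.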

Mus musculus [2] = experiment: Anticonvulsant activity in Kunming mouse assessed as protection against MES-induced seizures at 30 mg/kg, ip after 0.5 hrs by MES test; assay type: functional, organism-based; set-up: dose 30 mg/kg; summary of the method: as §1
Mus musculus [3] = experiment: Anticonvulsant activity in ip dosed Kunming mouse assessed as protection against MES-induced seizures after 0.5 hrs by MES test; assay type: functional
Summary of the method: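 KunMing mice (18-22 g) dosed i.p., compounds dissolved in DMSO; corneal-electrode shock (0.2 s) 30 min after administration. Endpoint is abolition of hind-leg tonic extension. ED50 is the dose protecting 50% of animals, given with 95% confidence intervals.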

Mus musculus [4] = experiment: Anticonvulsant activity in orally dosed Kunming mouse assessed as protection against MES-induced seizures after 1.5 hrs by MES test; settings: po
[5] = Toxicity in orally dosed Kunming mouse assessed as inability of animal to maintain equilibrium on rod for at least 1 min in each trial by rotarod test; assay type: organism-based; settings: in vivo, po
Summary of the method: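 Rotarod test (3.2 cm rod, 10 rpm) in trained mice after oral dosing in 0.5% methylcellulose, tested at the 1.5 h time of peak effect. Toxicity is failure to stay on the rod for at least 1 min per trial. TD50 is the median dose for minimal neurotoxicity.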

Mus musculus [6] = organism: Mus musculus; experiment: Protective index, ratio of oral neurotoxic TD50 against Kunming mouse by rotarod test to oral anticonvulsant ED50 in Kunming mouse by MES test
Mus musculus [7] = experiment: Anticonvulsant activity in Kunming mouse assessed as protection against sc-PTZ-induced mortality 50 mg/kg, sc administered 30 mins before PTZ injection; assay type: functional; settings: route subcutaneous
Summary of the method: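 KunMing mice (18–22 g), 10 per group, given test agent dissolved in DMSO. Thirty minutes later, PTZ 85 mg/kg in saline was injected s.c. Animals were held in individual cages and watched for 0.5 h. Clonic seizures, tonic seizures and deaths were counted, and mortality was expressed as % inhibition.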

Mus musculus [8] = experiment: Protective index, ratio of intraperitoneal neurotoxic TD50 against Kunming mouse by rotarod test to intraperitoneal anticonvulsant ED50 in Kunming mouse by MES test
Summary of the method: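 Protective index is TD50/ED50. Both come from i.p. dosing in KunMing mice: ED50 from protection of hind-leg tonic extension in the 0.5 h MES test, TD50 from failure to stay 1 min on the 10 rpm rotarod.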

Mus musculus [9] = experiment: Anticonvulsant activity in Kunming mouse assessed as protection against sc-PTZ-induced tonic seizures 50 mg/kg, sc administered 30 mins before PTZ injection; assay type: functional; settings: route subcutaneous
Summary of the method: (§2)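 Mice, 10 per group, dosed at 50 mg/kg. PTZ 85 mg/kg in saline given s.c. 30 min later. Animals housed individually and watched for 0.5 h. Clonic seizures, tonic seizures (usually maximal hind-leg extension) and deaths counted as percent inhibition.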

Mus musculus [10] = experiment: Anticonvulsant activity in Kunming mouse assessed as protection against sc-PTZ-induced clonic seizures 50 mg/kg, sc administered 30 mins before PTZ injection; assay type: functional; settings: route subcutaneous; summary of the method: as §2
[11] = Toxicity in ip dosed Kunming mouse assessed as inability of animal to maintain equilibrium on rod for at least 1 min in each trial by rotarod test; assay type: organism-based; settings: in vivo
Summary of the method: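 Mice pre-trained on a rotarod (3.2 cm diameter, 10 rpm), then dosed i.p. Neurotoxicity scored as failure to keep balance on the rod for at least 1 min in each trial. TD50 is the dose giving minimal neurotoxicity in 50% of animals.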

Mus musculus [12] = experiment: Anticonvulsant activity in orally dosed Kunming mouse assessed as time of peak effect for protection against MES-induced seizures […] by MES test; assay type: functional

Compound	Activity (Mus musculus [1])	Activity (Mus musculus [2])	ED50 (Mus musculus [3])	Ratio TD50/ED50 (Mus musculus [8])	TD50 at 1 min [11]	further results
CCCCCCCCCCn1cnc2c(-n3ccnc3)ncnc21	Active	inactive				
NC(=O)N1c2ccccc2C=Cc2ccccc21 [CARBAMAZEPINE]			11.8 mg/kg	6.4		ED50 (Mus musculus [4]): 27.3 mg/kg; TD50 at 1 min [5]: 329 mg/kg; Ratio TD50/ED50 (Mus musculus [6]): 12; inhibition in vivo at 50 mg/kg (Mus musculus [7]): 80%; inhibition in vivo at 50 mg/kg (Mus musculus [9]): 100%; inhibition in vivo at 50 mg/kg (Mus musculus [10]): 0%
CCCCn1cnc2c1ncn1cnnc21	inactive	inactive				
CCCCCn1cnc2c1ncn1cnnc21	Active	inactive				
Clc1cccc(Cn2cnc3c2ncn2cnnc32)c1	inactive	inactive				
CCCCCCCCn1cnc2c(-n3cncn3)ncnc21	Active	Active	33.2 mg/kg	7.4	247 mg/kg	
CCCCCCCn1cnc2c(-n3cncn3)ncnc21	Active	Active	31.5 mg/kg	3.3	105 mg/kg	
CCCCCCCCCCn1cnc2c(-n3cncn3)ncnc21	Active	Active	23.4 mg/kg	>25.6	> 700 mg/kg	ED50 (Mus musculus [4]): 39.4 mg/kg; TD50 at 1 min [5]: > 1500 mg/kg; Ratio TD50/ED50 (Mus musculus [6]): >38.1; Time (Mus musculus [12]): 1.5 h; inhibition in vivo at 50 mg/kg (Mus musculus [7]): 70%; inhibition in vivo at 50 mg/kg (Mus musculus [9]): 90%; inhibition in vivo at 50 mg/kg (Mus musculus [10]): 20%
CCCCCCCCCCn1cnc2c(-n3cccn3)ncnc21	Active	inactive	66.5 mg/kg	3.6	241 mg/kg	
Clc1ccccc1Cn1cnc2c1ncn1cnnc21	Active	inactive	51.9 mg/kg	6.1	315 mg/kg	
Fc1ccc(Cn2cnc3c(-n4cncn4)ncnc32)cc1	inactive	inactive				
c1ccc(Cn2cnc3c2ncn2cnnc32)cc1	Active	inactive				
CCCCCCCCCCn1cnc2c1ncn1cnnc21	inactive	inactive				
COc1ccc(Cn2cnc3c(-n4cncn4)ncnc32)cc1	inactive	inactive				
Fc1cccc(Cn2cnc3c2ncn2cnnc32)c1	inactive	inactive				
Clc1ccc(Cn2cnc3c(-n4cncn4)ncnc32)cc1	inactive	inactive				
c1ccc(Cn2cnc3c(-n4cncn4)ncnc32)cc1	Active	inactive	66.6 mg/kg	4.7	315 mg/kg	
Fc1ccccc1Cn1cnc2c(-n3cccn3)ncnc21	Active	inactive				
CCCCCCn1cnc2c1ncn1cnnc21	Active	inactive	51.2 mg/kg	2	102 mg/kg	
CCCCCn1cnc2c(-n3cncn3)ncnc21		inactive				

Compound	Activity (Mus musculus [1])	Activity (Mus musculus [2])	ED50 (Mus musculus [3])	Ratio TD50/ED50 (Mus musculus [8])	TD50 at 1 min [11]	further results
Clc1ccccc1Cn1cnc2c(-n3cncn3)ncnc21		inactive				
CCCCCCCCn1cnc2c1ncn1cnnc21	Active	inactive				
CCCCCCn1cnc2c(-n3cncn3)ncnc21	Active	inactive	43.9 mg/kg	4.8	210 mg/kg	
CCCCCCCCCCn1cnc2c(-n3cnc(C)c3)ncnc21	Active	inactive	67.5 mg/kg	2.9	196 mg/kg	
Fc1ccccc1Cn1cnc2c1ncn1cnnc21	Active	inactive				
Cc1ccc(Cn2cnc3c(-n4cncn4)ncnc32)cc1	inactive	inactive				
Cc1ccc(Cn2cnc3c2ncn2cnnc32)cc1	inactive	inactive				
Fc1cccc(Cn2cnc3c(-n4cncn4)ncnc32)c1	Active	inactive	45.9 mg/kg	8.3	384 mg/kg	
CCCCCCCCCCn1cnc2c(Sc3ncn[nH]3)ncnc21	inactive	inactive				
Fc1ccc(Cn2cnc3c2ncn2cnnc32)cc1	inactive	inactive				
Clc1ccc(Cn2cnc3c2ncn2cnnc32)cc1	inactive	inactive				
Fc1ccccc1Cn1cnc2c(-n3ccnc3)ncnc21	Active	inactive	61.4 mg/kg	1.8	115 mg/kg	
Clc1cccc(Cn2cnc3c(-n4cncn4)ncnc32)c1	Active	inactive	65.4 mg/kg	7.5	488 mg/kg	
CCCCCCCCCCCCCCn1cnc2c(-n3cncn3)ncnc21	inactive	inactive				
Cc1cn(-c2ncnc3c2ncn3Cc2ccccc2F)cn1	inactive	inactive				
CCCCCCCCCCCCn1cnc2c(-n3cncn3)ncnc21		inactive				
CCCCCCCn1cnc2c1ncn1cnnc21	Active	inactive				
COc1ccc(Cn2cnc3c2ncn2cnnc32)cc1	inactive	inactive				
Fc1ccccc1Cn1cnc2c(-n3cncn3)ncnc21	Active	Active	29.9 mg/kg	15	449 mg/kg	
Fc1ccccc1Cn1cnc2c(Sc3ncn[nH]3)ncnc21	inactive	inactive				
